Results as given in ChEMBL document CHEMBL3091322 (J Med Chem, 2013).

How the values were obtained:
Rattus norvegicus [1] = organism: Rattus norvegicus; assay: Displacement of [3H]nisoxetine from Sprague-Dawley rat brain frontal cortex NET at 10 uM by scintillation counting analysis; assay type: tissue-based
Procedure, shortened: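 Rat frontal cortex membranes (8 mg original wet weight) in Tris/NaCl/KCl buffer, pH 7.4, with 0.5 nM [3H]nisoxetine for 180 min at 0–4°C. Single test concentration of 10 µM. Nonspecific binding defined with desipramine. Filtration on GF/B filters, then scintillation counting. Result reported as percent displacement.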

[2] = target: Sodium-dependent serotonin transporter (Rattus norvegicus, UniProt P31652); assay: Displacement of [3H]citalopram from Sprague-Dawley rat brain stem SERT site S1 by scintillation counting analysis
Sodium-dependent serotonin transporter (Rattus norvegicus, UniProt P31652), sequence (P31652 whole entry): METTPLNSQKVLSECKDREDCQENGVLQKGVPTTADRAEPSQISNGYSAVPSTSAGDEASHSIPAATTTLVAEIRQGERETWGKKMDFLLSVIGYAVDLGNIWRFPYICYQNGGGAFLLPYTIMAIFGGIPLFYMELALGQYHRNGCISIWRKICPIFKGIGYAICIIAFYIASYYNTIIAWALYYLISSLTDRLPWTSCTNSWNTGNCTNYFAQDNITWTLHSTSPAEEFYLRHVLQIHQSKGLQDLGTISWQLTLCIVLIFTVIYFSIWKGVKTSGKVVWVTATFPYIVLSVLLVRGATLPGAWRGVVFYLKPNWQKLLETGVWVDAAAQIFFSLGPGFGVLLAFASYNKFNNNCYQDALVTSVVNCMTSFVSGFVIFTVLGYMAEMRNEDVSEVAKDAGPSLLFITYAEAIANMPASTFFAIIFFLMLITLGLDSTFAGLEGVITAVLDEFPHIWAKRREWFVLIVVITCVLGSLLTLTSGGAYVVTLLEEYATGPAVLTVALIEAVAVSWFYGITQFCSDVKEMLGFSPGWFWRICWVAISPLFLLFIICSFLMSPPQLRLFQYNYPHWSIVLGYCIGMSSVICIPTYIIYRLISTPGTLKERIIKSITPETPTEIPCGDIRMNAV

[3] = target: Sodium-dependent serotonin transporter (Rattus norvegicus) (UniProt P31652); assay: Displacement of [3H]citalopram from Sprague-Dawley rat brain stem SERT site S1 at 10 uM by scintillation counting analysis; assay type: tissue-based
Sodium-dependent serotonin transporter (Rattus norvegicus), sequence (P31652 whole entry): as above

[4] = Displacement of [3H]nisoxetine from Sprague-Dawley rat brain frontal cortex NET by scintillation counting analysis; assay type: tissue-based
Procedure, shortened: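 Frontal cortex membranes from male Sprague-Dawley rats incubated with 0.5 nM [3H]nisoxetine for 180 min at 0–4°C in pH 7.4 Tris/NaCl/KCl buffer. Desipramine used for nonspecific binding. Full concentration curves run for compounds giving >70% displacement at 10 µM. Filtration and scintillation counting; Ki calculated.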

Rattus norvegicus [5] = organism: Rattus norvegicus; assay: Selectivity ratio of Ki for Sprague-Dawley rat brain frontal cortex NET to Ki for Sprague-Dawley rat brain stem SERT; assay type: tissue-based
[6] = target: T1, Sodium-dependent serotonin transporter (Homo sapiens, UniProt P31645); assay: biochemical; assay type: cell-based, COS-7
Target sequence in this assay (P31645 whole entry): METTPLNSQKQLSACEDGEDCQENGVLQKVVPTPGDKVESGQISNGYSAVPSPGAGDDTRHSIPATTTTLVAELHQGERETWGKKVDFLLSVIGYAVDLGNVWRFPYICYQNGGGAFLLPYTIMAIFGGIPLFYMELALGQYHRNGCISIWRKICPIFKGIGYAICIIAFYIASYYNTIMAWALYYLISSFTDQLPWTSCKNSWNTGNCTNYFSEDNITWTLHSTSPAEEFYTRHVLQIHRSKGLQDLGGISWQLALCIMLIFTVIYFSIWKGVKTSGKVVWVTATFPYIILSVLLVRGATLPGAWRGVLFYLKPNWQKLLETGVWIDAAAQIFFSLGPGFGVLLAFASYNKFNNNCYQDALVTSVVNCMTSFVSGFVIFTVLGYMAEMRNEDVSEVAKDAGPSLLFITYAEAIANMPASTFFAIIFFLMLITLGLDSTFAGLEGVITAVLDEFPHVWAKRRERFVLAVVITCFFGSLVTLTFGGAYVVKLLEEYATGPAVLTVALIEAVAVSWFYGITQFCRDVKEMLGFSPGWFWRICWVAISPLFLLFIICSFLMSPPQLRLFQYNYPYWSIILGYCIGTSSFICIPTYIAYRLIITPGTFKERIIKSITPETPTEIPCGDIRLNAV

[7] = target: T1, Sodium-dependent serotonin transporter; conditions: COS-7
Target sequence in this assay (P31645 whole entry, looked up): as the sequence (P31645 whole entry) above

inhibition (Rattus norvegicus [1]) [%]	SMILES	Ki [4] [µM]	further results
–	CN(C)CCCC1(c2ccc(F)cc2)OCc2cc(CNCc3coc4ccccc34)ccc21 (racemic)	0.284	–
–	CN(CCCC1(c2ccc(F)cc2)OCc2cc(C#N)ccc21)Cc1coc2ccccc12 (racemic)	0.265	–
60.4	CCCN(C)CCCC1(c2ccc(F)cc2)OCc2cc(C#N)ccc21 (racemic)	–	Ki [2]: 0.118 µM; inhibition [3]: > 70%
42	CN(C)CCCC1(c2ccc(F)cc2)OCc2cc(-c3ccc(N)cc3)ccc21 (racemic)	–	–
–	CN(C)CCCC1(c2ccc(F)cc2)OCc2cc(/C=C/Cc3ccccc3)ccc21 (racemic)	4.75	–
17	CN(C)CCCC(O)(c1ccc(Br)cc1)c1ccc(C#N)cc1CO (racemic)	–	–
–	CN(CCCC1(c2ccc(F)cc2)OCc2cc(C#N)ccc21)Cc1ccc2ccccc2c1 (racemic)	0.272	–
–	CN(C)CCCC1(c2ccc(F)cc2)OCc2c(I)cccc21 (racemic)	11.3	–
–	CN(C)CCCC1(c2ccc(F)cc2)OCc2cc(C(N)=O)ccc21 (racemic)	0.123	–
62.9	CN(CCCC1(c2ccc(F)cc2)OCc2cc(C#N)ccc21)Cc1csc2ccccc12 (racemic)	–	–
–	CN(C)CCCC1(c2ccc(-c3cccc(C#N)c3)cc2)OCc2cc(C#N)ccc21 (racemic)	2.8	–
–	COc1ccc2[nH]cc(CN(C)CCCC3(c4ccc(F)cc4)OCc4cc(C#N)ccc43)c2c1 (racemic)	5.09	–
–	CN(CCCC1(c2ccc(F)cc2)OCc2cc(C#N)ccc21)C1CC=C(c2c[nH]c3ccccc23)CC1 (racemic)	1.02	–
–	CN(CCCC1(c2ccc(F)cc2)OCc2cc(C#N)ccc21)Cc1c[nH]c2ccccc12 (racemic)	1.3	–
–	CN(C)CCCC1(c2ccc(F)cc2)OCc2cc(CNCc3ccc4c(c3)Cc3ccccc3-4)ccc21 (racemic)	2.33	Ratio Ki (Rattus norvegicus [5]): 99; Ki [2]: 0.0236 µM; inhibition [3]: > 70%
–	CN(C)CCCC1(c2ccc(F)cc2)OCc2cc(-c3ccc([N+](=O)[O-])cc3)ccc21 (racemic)	8.28	–
45	CN(C)CCCC1(c2ccc(Br)cc2)OCc2cc(C#N)ccc21 (racemic)	–	–

inhibition (Rattus norvegicus [1]) [%]	SMILES	Ki [4] [µM]	further results
–	CN(C)CCCC1(c2ccc(F)cc2)OCc2cc(/C=C/c3ccccc3)ccc21 (single isomer, unassigned; (+))	–	IC50 [6]: 3.4 µM
44	CN(C)CCCC1(c2ccc(/C=C/c3ccccc3)cc2)OCc2cc(C#N)ccc21 (racemic)	–	T1/2 [7]: 44 min
19.7	CN(C)CCCC1(c2ccc(F)cc2)OCc2cc(CN3CCN(c4cccc(Cl)c4Cl)CC3)ccc21 (racemic)	–	–
39.7	COc1ccccc1N1CCN(Cc2ccc3c(c2)COC3(CCCN(C)C)c2ccc(F)cc2)CC1 (racemic)	–	–
–	CN(C)CCCC1(c2ccc(F)cc2)OCc2cc(CN3CCOCC3)ccc21 (racemic)	> 80	Ki [2]: 0.0136 µM; inhibition [3]: > 70%
66.9	CN(C)CCCC1(c2ccc(F)cc2)OCc2cc(CNCc3ccc4c(c3)COC4(CCCN(C)C)c3ccc(F)cc3)ccc21 (racemic)	–	–
–	CN(C)CCCC1(c2ccc(-c3cccc(N)c3)cc2)OCc2cc(C#N)ccc21 (racemic)	7.02	–
31.2	CN(CCCC1(c2ccc(F)cc2)OCc2cc(C#N)ccc21)Cc1ccnc2ccccc12 (stereo not drawn)	–	–
–	CN(C)CCCC1(c2ccc(F)cc2)OCc2cc(CN3CCN(c4ccccc4)CC3)ccc21 (racemic)	11.1	–
–	CCCCN(C)CCCC1(c2ccc(F)cc2)OCc2cc(C#N)ccc21 (racemic)	0.276	Ki [2]: 0.0616 µM; inhibition [3]: > 70%
–	CN(CCCCc1ccccc1)CCCC1(c2ccc(F)cc2)OCc2cc(C#N)ccc21 (racemic)	0.448	–
–	CN(CCCC1(c2ccc(F)cc2)OCc2cc(C#N)ccc21)CCc1ccccc1 (racemic)	0.179	Ratio Ki (Rattus norvegicus [5]): 4.4; Ki [2]: 0.0409 µM; IC50 [6]: 5.3 µM; inhibition [3]: > 70%
–	CN(CCCC1(c2ccc(F)cc2)OCc2cc(C#N)ccc21)Cc1ccc(N(C)C)cc1 (racemic)	1.38	–
–	CN(C)CCCC1(c2ccc(F)cc2)OCc2cc(CNCc3ccc4ccccc4c3)ccc21 (racemic)	0.653	–
–	CN(C)CCCC1(c2ccc(F)cc2)COc2ccc(Br)cc21 (racemic)	4.97	–
33.2	CN(C)CCCC1(c2ccc(F)cc2)OCc2cc(CN)ccc21 (racemic)	–	–

SMILES	inhibition (Rattus norvegicus [1]) [%]	Ki [4] [µM]	further results
CN(CCN)CCCC1(c2ccc(F)cc2)OCc2cc(C#N)ccc21 (racemic)	20.2	–	–
CN(CCCC1(c2ccc(F)cc2)OCc2cc(C#N)ccc21)Cc1ccc2c(c1)Cc1ccccc1-2 (racemic)	60.3	–	Ki [2]: 0.019 µM; inhibition [3]: > 70%
CN(CCCC1(c2ccc(F)cc2)OCc2cc(C#N)ccc21)CC1CC1 (racemic)	69.8	–	–
COC(=O)c1ccc2c(c1)COC2(CCCN(C)C)c1ccc(F)cc1 (racemic)	64.3	–	–
CN(C)CCCC1(c2ccc(F)cc2)OCc2cc(C=O)ccc21 (racemic)	46.1	–	–
CN(C)CCCC1(c2ccc(F)cc2)OCc2cc(CN3CCCCC3)ccc21 (racemic)	29.3	–	–
CN(CCCC1(c2ccc(F)cc2)OCc2cc(C#N)ccc21)Cc1ccncc1 (racemic)	28.1	–	–
CN(C)CCCC1(c2ccc(F)cc2)OCc2cc(CN(C)CCCC3(c4ccc(F)cc4)OCc4cc(C#N)ccc43)ccc21 (racemic)	65.1	–	–
CN(C)CCCC1(c2ccc(F)cc2)OCc2cc(CN(C)C)ccc21 (racemic)	21.9	–	–
